Legend:
[1] = tested on: MDA-MB-231 breast carcinoma cells; assay: Wound-healing; format: cell-based; details: wound-healing assay, 20-hour time span, six biological replicates
Method in brief: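 Scratch-wound migration of MDA-MB-231 breast carcinoma cells followed over 20 h with test compounds (a glycopeptide, a peptide, or heparin) at several concentrations. Migration was scored as relative migration, and the concentration giving maximal inhibition of migration was noted.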

integrin = details: ref [3], [20]; cited from earlier work

heparin
concentration at which maximal inhibitory effect on migration is reached [1]: 6 µM
integrin binding relative to heparan sulfate (in words) (integrin): binds more tightly with integrin than heparan sulfate

From publication PMC8052682 (Chemical communications (Cambridge, England), 2021)
